Assays:
[1] = tested on: BEL-7402 human hepatoma cells; test: BEL-7402 human hepatoma xenograft model; type: in vivo, nude mice
[2] = tested on: H22 mouse hepatoma cells; test: H22 hepatoma xenograft model; type: in vivo, Kun Ming (KM) mice
In short: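 Kun Ming mice (eight/group) received 2×10^5 H22 hepatoma cells sc in the right armpit. Test compound (5, 15, 45 mg/kg) or adriamycin (2 mg/kg) in HS-15/N,N-dimethylformamide (1:1 v/v) was injected ip. Mice were weighed twice weekly and killed by cervical dislocation, and tumors were weighed. Inhibition (%) = (mean control tumor weight − mean treated)/mean control × 100.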

[3] = cited from earlier work
[4] = tested on: bone marrow polychromatic erythrocytes; conditions: 15 mg/kg, similar experiment conditions; cited from earlier work

Question: Which results are given for `COc1cccc2c1C(=O)c1c(O)c3c(c(O)c1C2=O)C[C@@](O)(C(=O)CO)C[C@@H]3O[C@H]1C[C@H](N)[C@H](O)[C@H](C)O1` [ADM, adriamycin]?
Answer: inhibitory rate ([1]; 2 mg/kg ip, BEL-7402 xenografts): 73.5%; inhibition of body weight of mice ([1]; BEL7402 xenografts): 33.3%; changes in body weights versus vehicle group ([1]; BEL-7402 xenografts, 3 weeks): significantly reduced; inhibitory rate of cancer growth ([2]; 2 mg/kg ip): 51.9%; influence on body weights of mice ([2]; H22-bearing mice): much more loss of body weight; inhibition of body weight of mice ([2]; H22 xenografts): 25.1%; bioavailability after oral administration [3]: poor bioavailability; induction of micronuclei [4]: induce large amounts of micronuclei

— paper PMC4207554 (Drug Design, Development and Therapy, 2014)
